{"source": "ChEMBL document CHEMBL3861950", "about": "“Design, synthesis and evaluation of novel 19F magnetic resonance sensitive protein tyrosine phosphatase inhibitors” (Medchemcomm, 2016)", "key": {"[1]": {"test": "Inhibition of recombinant Mycobacterium tuberculosis PTPB using pNPP as substrate by spectrophotometric method", "procedure,_shortened": "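Recombinant enzyme made in-house. Substrate pNPP in 50 mM 3,3-dimethylglutarate buffer, pH 7.0, with 1 mM EDTA and 150 mM NaCl, at 25 °C, screened in 96-well format. p-Nitrophenol product read at 405 nm. Non-enzymatic pNPP hydrolysis was corrected using a control without enzyme.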"}, "[2]": {"target": "T1, Tyrosine-protein phosphatase non-receptor type 1 (Homo sapiens, UniProt P18031)", "T1 sequence (P18031 whole entry)": "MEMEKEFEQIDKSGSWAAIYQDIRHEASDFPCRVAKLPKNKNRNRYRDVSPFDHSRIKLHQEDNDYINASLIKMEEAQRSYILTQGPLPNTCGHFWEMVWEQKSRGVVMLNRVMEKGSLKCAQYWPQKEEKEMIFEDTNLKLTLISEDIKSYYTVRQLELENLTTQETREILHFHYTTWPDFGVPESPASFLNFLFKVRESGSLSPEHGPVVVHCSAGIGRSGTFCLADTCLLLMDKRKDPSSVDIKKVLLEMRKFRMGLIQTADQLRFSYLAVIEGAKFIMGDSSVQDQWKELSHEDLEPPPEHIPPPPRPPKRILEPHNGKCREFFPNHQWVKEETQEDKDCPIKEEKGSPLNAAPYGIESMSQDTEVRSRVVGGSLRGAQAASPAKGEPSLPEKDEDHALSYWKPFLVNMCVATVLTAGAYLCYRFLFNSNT", "test": "Inhibition of recombinant PTP1B (unknown origin) using pNPP as substrate by spectrophotometric method", "procedure,_shortened": "(§1)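 Recombinant PTP prepared in-house, assayed with pNPP substrate in 50 mM 3,3-dimethylglutarate buffer pH 7.0 containing 1 mM EDTA and 150 mM NaCl at 25 °C, in 96-well format. p-Nitrophenol product was quantified by absorbance at 405 nm. Non-enzymatic pNPP hydrolysis was corrected using a no-enzyme control.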"}, "[3]": {"target": "T2, Receptor-type tyrosine-protein phosphatase C (Homo sapiens, UniProt P08575)", "T2 sequence (P08575 whole entry)": "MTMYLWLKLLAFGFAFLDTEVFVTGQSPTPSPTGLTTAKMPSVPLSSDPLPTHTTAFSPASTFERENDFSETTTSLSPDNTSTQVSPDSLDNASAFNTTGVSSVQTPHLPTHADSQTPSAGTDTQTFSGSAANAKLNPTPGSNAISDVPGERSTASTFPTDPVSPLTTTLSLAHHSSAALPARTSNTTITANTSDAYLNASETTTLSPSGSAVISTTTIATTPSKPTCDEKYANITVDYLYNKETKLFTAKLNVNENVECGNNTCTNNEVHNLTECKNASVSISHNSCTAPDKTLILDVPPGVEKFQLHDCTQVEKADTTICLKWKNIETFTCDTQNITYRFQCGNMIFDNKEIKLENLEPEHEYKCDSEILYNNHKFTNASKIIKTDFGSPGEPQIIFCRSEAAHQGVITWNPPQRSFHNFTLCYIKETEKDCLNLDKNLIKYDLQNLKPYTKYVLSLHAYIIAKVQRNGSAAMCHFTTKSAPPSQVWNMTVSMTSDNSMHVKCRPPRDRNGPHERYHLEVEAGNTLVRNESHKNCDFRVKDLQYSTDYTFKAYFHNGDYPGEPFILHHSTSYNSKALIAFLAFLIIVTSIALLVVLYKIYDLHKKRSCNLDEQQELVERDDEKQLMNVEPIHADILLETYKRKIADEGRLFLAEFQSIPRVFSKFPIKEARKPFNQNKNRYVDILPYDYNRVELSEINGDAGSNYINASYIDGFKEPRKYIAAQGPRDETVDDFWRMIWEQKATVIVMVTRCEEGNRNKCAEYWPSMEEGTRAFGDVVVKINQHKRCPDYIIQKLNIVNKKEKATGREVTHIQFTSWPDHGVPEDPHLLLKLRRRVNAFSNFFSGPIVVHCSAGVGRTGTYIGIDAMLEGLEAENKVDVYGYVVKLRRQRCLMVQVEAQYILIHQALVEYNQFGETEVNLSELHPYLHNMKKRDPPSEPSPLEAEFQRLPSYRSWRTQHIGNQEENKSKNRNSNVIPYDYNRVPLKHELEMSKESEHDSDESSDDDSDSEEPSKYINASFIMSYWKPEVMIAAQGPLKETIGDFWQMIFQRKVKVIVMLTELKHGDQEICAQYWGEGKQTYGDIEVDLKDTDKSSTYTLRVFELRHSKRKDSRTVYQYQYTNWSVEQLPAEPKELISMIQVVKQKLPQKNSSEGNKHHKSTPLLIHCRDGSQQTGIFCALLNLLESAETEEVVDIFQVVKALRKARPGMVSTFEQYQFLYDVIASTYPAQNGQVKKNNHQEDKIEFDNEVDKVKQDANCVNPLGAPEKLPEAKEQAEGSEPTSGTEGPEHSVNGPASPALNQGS", "test": "Inhibition of recombinant CD45 (unknown origin) using pNPP as substrate by spectrophotometric method", "procedure,_shortened": "as §1"}, "[4]": {"test": "Selectivity ratio of IC50 for recombinant SHP2 (unknown origin) to IC50 for recombinant Mycobacterium tuberculosis PTPB"}, "[5]": {"test": "Selectivity ratio of IC50 for recombinant PTP1B (unknown origin) to IC50 for recombinant Mycobacterium tuberculosis PTPB"}, "[6]": {"test": "Selectivity ratio of IC50 for recombinant CD45 (unknown origin) to IC50 for recombinant Mycobacterium tuberculosis PTPB"}, "[7]": {"test": "Selectivity ratio of IC50 for recombinant LYP (unknown origin) to IC50 for recombinant Mycobacterium tuberculosis PTPB"}}, "data": [{"smiles": "Cc1ccc(S(=O)(=O)NNC(=O)COc2ccc3cc(C(O)(C(F)(F)F)C(F)(F)F)c(O)cc3c2)cc1", "values": [{"measurement": "IC50", "setting": "[1]", "value": 2.3, "unit": "µM"}, {"measurement": "IC50", "setting": "[2]", "value": "> 20", "unit": "µM"}, {"measurement": "IC50", "setting": "[3]", "value": 16.1, "unit": "µM"}, {"measurement": "Ratio IC50", "setting": "[4]", "value": "> 7"}, {"measurement": "Ratio IC50", "setting": "[5]", "value": "> 7"}, {"measurement": "Ratio IC50", "setting": "[6]", "value": "> 7"}, {"measurement": "Ratio IC50", "setting": "[7]", "value": "> 7"}]}]}
